Legend:
[1] = molecular target: Sigma non-opioid intracellular receptor 1 (Cavia porcellus, UniProt Q60492); experiment: Displacement of [3H]-(+)-pentazocine from Sigma1 receptor in Dunkin Hartley guinea pig brain membrane after 180 mins by liquid scintillation counting analysis
Summary of the method: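 Guinea pig brain (minus cerebellum) P2 membranes in Tris-HCl. Incubated with [³H]-(+)-pentazocine (4.0 nM solution added) in pH 8.0 buffer, 25 °C for 180 min; nonspecific binding with haloperidol. Filtered through PEI-presoaked GF/B filters; scintillation counting. Compounds in 5% DMSO, six concentrations (10⁻⁵–10⁻¹⁰ M). […] At least three experiments.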

[2] = Displacement of [3H]-DTG from Sigma2 receptor in Dunkin Hartley guinea pig brain membrane after 120 mins by liquid scintillation counting analysis in presence of sigma1 blocker (+)-SKF-10047; set-up: species or system Cavia porcellus
Summary of the method: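 Guinea pig brain P2 membranes incubated with 3 nM [³H]-DTG plus 400 nM (+)-SKF-10047 to block σ1 sites, Tris-HCl pH 8.0, 25 °C for 120 min; nonspecific binding with DTG. Filtration on PEI-presoaked GF/B filters, scintillation counting. […] At least three experiments.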

Cavia porcellus = species on record: Cavia porcellus; experiment: Selectivity ratio of Ki for Sigma2 receptor in Dunkin Hartley guinea pig brain membrane to Ki for Sigma1 receptor in Dunkin Hartley guinea pig brain membrane
Summary of the method: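 Guinea pig brain P2 membranes, minus cerebellum. σ1: [3H]-(+)-pentazocine, haloperidol for nonspecific binding, 25 °C for 180 min. σ2: 3 nM [3H]-DTG with 400 nM (+)-SKF-10047 masking σ1, DTG for nonspecific binding, 25 °C for 120 min. Six concentrations, 10⁻⁵ to 10⁻¹⁰. Filter-bound radioactivity counted. Hill-fit IC50 converted by Cheng–Prusoff, at least three experiments each; ratio σ2 Ki/σ1 Ki.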

[3] = Acute toxicity in po dosed Kun Ming mouse assessed as mortality after 24 hrs; assay type: organism-based; settings: in vivo
Summary of the method: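 Mice, 10 per group, given a single oral dose (10 mL/kg) of 0.5% methylcellulose vehicle or test compound at 200, 500, 1000, 1500 or 2000 mg/kg. Survivors were counted 24 h after dosing and percent mortality per group was calculated. LD50 was derived by statistical analysis.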

Mus musculus [4] = experiment: Toxicity in Kun Ming mouse assessed as reduction in the permanence time on the rotating rod at 80 mg/kg, ig measured after 30 to 120 mins by rotarod test; assay type: organism-based; settings: in vivo, po
Summary of the method: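 Mice were pre-trained; any that could not stay 300 s on the rod at 10 rpm were excluded. Latency to fall from the rod rotating at 10 rpm was recorded 30, 60, 90 and 120 min after intragastric dosing. 8–10 mice per group.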

[5] = molecular target: Voltage-gated inwardly rectifying potassium channel KCNH2 (Homo sapiens, UniProt Q12809); experiment: Inhibition of human ERG expressed in HEK293 cells assessed as tail current at -50 mV holding potential by whole-cell patch clamp method
Chain of Voltage-gated inwardly rectifying potassium channel KCNH2 (Q12809 whole entry): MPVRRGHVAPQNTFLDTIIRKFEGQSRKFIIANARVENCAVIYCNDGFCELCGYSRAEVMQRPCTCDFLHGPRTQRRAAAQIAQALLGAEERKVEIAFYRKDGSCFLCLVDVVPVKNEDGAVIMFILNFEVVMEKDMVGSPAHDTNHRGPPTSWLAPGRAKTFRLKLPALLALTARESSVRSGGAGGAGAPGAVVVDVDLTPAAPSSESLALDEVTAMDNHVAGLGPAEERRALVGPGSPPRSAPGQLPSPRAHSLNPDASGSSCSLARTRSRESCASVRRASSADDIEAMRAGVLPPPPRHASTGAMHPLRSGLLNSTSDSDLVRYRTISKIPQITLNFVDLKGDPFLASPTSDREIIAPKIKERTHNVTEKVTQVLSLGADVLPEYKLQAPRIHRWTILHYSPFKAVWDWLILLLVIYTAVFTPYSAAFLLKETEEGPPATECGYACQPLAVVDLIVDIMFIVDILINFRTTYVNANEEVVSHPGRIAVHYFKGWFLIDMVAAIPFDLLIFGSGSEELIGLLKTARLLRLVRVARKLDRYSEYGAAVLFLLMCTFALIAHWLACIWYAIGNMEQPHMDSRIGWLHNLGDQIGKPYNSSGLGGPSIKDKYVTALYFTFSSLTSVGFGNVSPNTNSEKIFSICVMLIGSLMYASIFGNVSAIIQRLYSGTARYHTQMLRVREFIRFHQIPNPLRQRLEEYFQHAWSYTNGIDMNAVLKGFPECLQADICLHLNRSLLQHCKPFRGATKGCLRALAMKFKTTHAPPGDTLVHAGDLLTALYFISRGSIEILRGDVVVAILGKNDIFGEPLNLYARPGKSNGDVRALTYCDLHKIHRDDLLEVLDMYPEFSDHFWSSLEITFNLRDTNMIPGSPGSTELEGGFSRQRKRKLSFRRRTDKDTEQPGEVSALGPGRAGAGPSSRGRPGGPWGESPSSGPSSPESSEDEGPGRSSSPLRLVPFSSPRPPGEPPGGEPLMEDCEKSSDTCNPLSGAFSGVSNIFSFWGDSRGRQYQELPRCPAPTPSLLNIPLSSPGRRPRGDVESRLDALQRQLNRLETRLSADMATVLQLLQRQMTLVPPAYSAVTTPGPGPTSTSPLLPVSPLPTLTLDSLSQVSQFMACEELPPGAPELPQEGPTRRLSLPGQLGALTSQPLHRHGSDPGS

Mus musculus [6] = experiment: Antiallodynic activity in Kun Ming mouse assessed as paw licking time at 160 mg/kg, ig administered 15 mins prior to formalin challenge measured after15 to 45 mins post formalin dosing; assay type: functional
Summary of the method: (§1)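 Mice received 20 μL of 2.5% formalin (0.92% formaldehyde) in the dorsal right hind paw. Time spent licking or biting the paw was scored at 0–5 min (phase I) and 15–45 min (phase II), with a mirror behind the glass cylinder. Vehicle was 30% PEG 400 at 10 mL/kg, given 15 min before formalin. n = 10–12 per group. % antinociception = (LT_V − LT_D)/LT_V × 100.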

Mus musculus [7] = experiment: Antiallodynic activity in Kun Ming mouse assessed as paw biting time at 160 mg/kg, ig administered 15 mins prior to formalin challenge measured after 15 to 45 mins post formalin dosing; assay type: functional; summary of the method: as §1

Chain of Sigma non-opioid intracellular receptor 1 (Q60492 whole entry): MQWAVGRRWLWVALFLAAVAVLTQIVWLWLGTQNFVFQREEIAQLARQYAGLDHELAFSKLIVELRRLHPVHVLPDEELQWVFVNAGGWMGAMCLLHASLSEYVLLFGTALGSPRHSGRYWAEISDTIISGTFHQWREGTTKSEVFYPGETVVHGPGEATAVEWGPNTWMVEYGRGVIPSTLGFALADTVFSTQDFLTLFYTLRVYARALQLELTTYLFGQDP

Row | Structure (SMILES) | Ki [1] [nM] | Ki [2] [nM] | Ratio Ki (Cavia porcellus) | LD50 at 24 h [3] [mg/kg] | Activity (Mus musculus [4]) | IC50 [5] [nM] | Time (Mus musculus [6]) [s] | Time (Mus musculus [7]) [s]
1 | O=c1ccc(OCCCN2CCCCC2)nn1-c1cccc(Cl)c1Cl | 48 | 1620 | 33.6 | – | – | – | – | –
2 | O=c1ccc(OCCCN2CCCCC2)nn1-c1ccc(F)c(F)c1 | 8 | 1910 | – | 780 | – | – | – | –
3 | O=c1ccc(OCCCN2CCCCC2)nn1-c1cc(Cl)ccc1Cl | 45 | 902 | 20 | – | – | – | – | –
4 | CC1CCN(CCCOc2ccc(=O)n(-c3ccc(Cl)cc3Cl)n2)CC1 | 35 | 1100 | 31.4 | – | – | – | – | –
5 | CC1CCN(CCCOc2ccc(=O)n(-c3ccc(Cl)cc3)n2)CC1 | 9.5 | 1780 | – | 717 | – | – | – | –
6 | O=c1ccc(OCCCN2CCCCC2)nn1-c1ccc2ccccc2c1 | 74.1 | 895 | 12.1 | – | – | – | – | –
7 | O=c1ccc(OCCCN2CCOCC2)nn1-c1ccccc1 | 66.3 | 502 | 7.6 | – | – | – | – | –
8 | Cc1cc(OCCN2CCOCC2)nn1-c1ccc2ccccc2c1 | – | > 2000 | – | – | Toxic | – | – | –
9 | O=c1ccc(OCCCN2CCCCC2)nn1-c1ccc(Cl)cc1Cl | 25 | 809 | 32.3 | – | – | – | – | –
10 | CN1CCCN(CCCOc2ccc(=O)n(-c3ccccc3)n2)CC1 | 30.3 | 508 | 16.8 | – | – | – | – | –
11 | CC1CCN(CCCOc2ccc(=O)n(-c3cc(Cl)cc(Cl)c3)n2)CC1 | 43 | 1320 | 30.7 | – | – | – | – | –
12 | Cc1ccc(-n2nc(OCCCN3CCC(C)CC3)ccc2=O)cc1 | 61.6 | 1550 | 25.1 | – | – | – | – | –
13 | O=c1c2c(c(OCCCN3CCCCC3)nn1-c1ccc(Cl)c(Cl)c1)CCCC2 | 104 | 934 | 8.9 | – | – | – | – | –
14 | CN(C)CCCOc1ccc(=O)n(-c2ccccc2)n1 | 108 | 818 | 7.57 | – | – | – | – | –
15 | Cc1c(OCCCN2CCCCC2)nn(-c2ccc(Cl)c(Cl)c2)c(=O)c1C | 66.6 | 1430 | 21.4 | – | – | – | – | –
16 | CC1CCN(CCCOc2ccc(=O)n(-c3ccc(Cl)c(Cl)c3)n2)CC1 | 5 | 1740 | 348 | 575 | – | 1460 | – | –
17 | CC1CC(C)CN(CCCCOc2ccc(=O)n(-c3ccccc3)n2)C1 (stereo not given) | 222 | 1370 | 6.2 | – | – | – | – | –
18 | CC1CCN(CCCOc2ccc(=O)n(-c3cc(Cl)ccc3Cl)n2)CC1 | 60 | 870 | 14.5 | – | – | – | – | –
19 | CC1CCN(CCCCOc2ccc(=O)n(-c3ccccc3)n2)CC1 | 143 | 1440 | 10.1 | – | – | – | – | –
20 | CC1CCN(CCCOc2ccc(=O)n(-c3ccccc3)n2)CC1 | 28 | 1460 | 52.3 | – | – | – | – | –
21 | CC1CCN(CCCOc2ccc(=O)n(-c3ccc(F)c(Cl)c3)n2)CC1 | 10 | 1630 | 163 | 1530 | – | 2160 | 59.65 | 56.43

Row | Structure (SMILES) | Ki [1] [nM] | Ki [2] [nM] | Ratio Ki (Cavia porcellus) | LD50 at 24 h [3] [mg/kg] | Activity (Mus musculus [4]) | IC50 [5] [nM] | Time (Mus musculus [6]) [s] | Time (Mus musculus [7]) [s]
22 | O=c1ccc(OCCCN2CCCCC2)nn1C1CCCC1 | > 2000 | > 2000 | – | – | – | – | – | –
23 | O=c1ccc(OCCCN2CCCCC2)nn1-c1cc(Cl)cc(Cl)c1 | 30 | 1300 | 43.3 | – | – | – | – | –
24 | O=c1ccc(OCCCN2CCCCC2)nn1-c1ccc(F)c(Cl)c1 | 10 | 1580 | 158 | 900 | – | 980 | – | –
25 | CC1CCN(CCCOc2ccc(=O)n(-c3cccc(Cl)c3Cl)n2)CC1 | 55 | 1200 | 21.8 | – | – | – | – | –
26 | O=c1ccc(OCCN2CCCCC2)nn1-c1ccccc1 | > 2000 | > 2000 | – | – | – | – | – | –
27 | O=c1c2ccccc2c(OCCCN2CCCCC2)nn1-c1ccc(Cl)c(Cl)c1 | 140 | 1510 | 10.8 | – | – | – | – | –
28 | O=C1CCN(CCCOc2ccc(=O)n(-c3ccccc3)n2)CC1 | 580 | > 2000 | – | – | – | – | – | –
29 | O=c1ccc(OCCCN2CCCCC2)nn1-c1ccc(Cl)cc1 | 9.8 | 1570 | 160 | 754 | – | 1450 | – | –
30 | O=c1ccc(OCCCN2CCCC2)nn1-c1ccccc1 | 35.5 | 458 | 12.9 | – | – | – | – | –
31 | CC(C)N(CCCOc1ccc(=O)n(-c2ccccc2)n1)C(C)C | 98.1 | 1120 | 11.4 | – | – | – | – | –
32 | O=c1ccc(OCCCN2CCCCC2)nn1-c1ccc(F)cc1 | 17 | > 2000 | – | – | – | – | – | –
33 | O=c1ccc(OCCCCN2CCCCC2)nn1-c1ccccc1 | 124 | 1720 | 13.9 | – | – | – | – | –
34 | Cc1ccc(-n2nc(OCCCN3CCCCC3)ccc2=O)cc1 | 69 | 1280 | 18.6 | – | – | – | – | –
35 | CC1CCN(CCCOc2ccc(=O)n(-c3ccc(F)c(F)c3)n2)CC1 | 15 | 1700 | 113 | 1300 | – | 2680 | 59.65 | 56.43
36 | CCN1CCN(CCCOc2ccc(=O)n(-c3ccccc3)n2)CC1 | 40.1 | 620 | 15.5 | – | – | – | – | –
37 | CN1CCN(CCCOc2ccc(=O)n(-c3ccccc3)n2)CC1 | 31.7 | 376 | 11.9 | – | – | – | – | –
38 | CC1CCN(CCCOc2ccc(=O)n(-c3ccc4ccccc4c3)n2)CC1 | 84.1 | 913 | 10.8 | – | – | – | – | –
39 | CC1CC(C)CN(CCCOc2ccc(=O)n(-c3ccccc3)n2)C1 (stereo not given) | 46 | 1820 | 39.6 | – | – | – | – | –
40 | O=c1ccc(OCCCN2CCCCC2)nn1-c1ccccc1 | 21.4 | 1070 | 50.2 | – | – | – | – | –
41 | CC1CCN(CCCOc2ccc(=O)n(-c3ccc(F)cc3)n2)CC1 | 19.8 | 1620 | 81.7 | – | – | – | – | –
42 | CCN(CC)CCCOc1ccc(=O)n(-c2ccccc2)n1 | 96.5 | 1170 | 12.1 | – | – | – | – | –
